Calls of active or inactive are those of the source. The rule behind the calls is not given here.
Assays:
[1] = biological target: T1, Inhibitor of nuclear factor kappa-B kinase subunit beta (Homo sapiens, UniProt O14920); assay: Inhibition of human IKKbeta using IKKtide as substrate after 20 mins by [gamma-33P]-ATP based radiometric assay
T1 sequence (O14920 whole entry): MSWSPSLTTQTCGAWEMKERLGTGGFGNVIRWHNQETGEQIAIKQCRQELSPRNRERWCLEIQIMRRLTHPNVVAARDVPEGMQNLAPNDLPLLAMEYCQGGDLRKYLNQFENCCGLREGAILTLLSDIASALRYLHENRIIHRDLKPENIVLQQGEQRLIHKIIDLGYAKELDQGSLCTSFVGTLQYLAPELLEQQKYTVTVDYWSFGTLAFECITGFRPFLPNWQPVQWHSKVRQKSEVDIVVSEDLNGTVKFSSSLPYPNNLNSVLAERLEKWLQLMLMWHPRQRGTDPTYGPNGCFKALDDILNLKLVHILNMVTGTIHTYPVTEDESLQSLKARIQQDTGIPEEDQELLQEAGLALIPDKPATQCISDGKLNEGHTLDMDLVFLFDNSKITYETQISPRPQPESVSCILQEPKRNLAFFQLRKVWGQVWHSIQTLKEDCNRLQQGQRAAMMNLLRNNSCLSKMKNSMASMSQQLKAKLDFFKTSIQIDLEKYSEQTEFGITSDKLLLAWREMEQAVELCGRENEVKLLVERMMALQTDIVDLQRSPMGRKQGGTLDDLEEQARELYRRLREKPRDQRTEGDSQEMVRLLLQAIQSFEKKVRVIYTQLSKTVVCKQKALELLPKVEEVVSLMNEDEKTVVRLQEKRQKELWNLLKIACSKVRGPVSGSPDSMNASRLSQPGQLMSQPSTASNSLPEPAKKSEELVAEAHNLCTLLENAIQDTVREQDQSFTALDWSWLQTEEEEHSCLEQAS

[2] = biological target: T2, Inhibitor of nuclear factor kappa-B kinase subunit beta (Homo sapiens) (UniProt O14920); assay: Inhibition of IKKbeta (unknown origin) at 10 uM using IkappaBalpha-derived 5FAMGRHDSGLDSMK-NH2 as substrate preincubated for 10 mins followed by substrate addition measured after 2 hrs by IMAP based TR-FRET assay relative to control
T2 sequence (whole entry): T1 sequence (O14920 whole entry)
Method in brief: (§1)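 Recombinant IKK2 at 0.5 µg/mL in 10 mM Tris-HCl pH 7.2, 10 mM MgCl2, 0.05% NaN3, 1 mM DTT, 0.01% Tween-20. Compound preincubated with enzyme for 10 min, then 1 μM 5-FAM IκBα peptide and 3 μM ATP added; reaction at room temperature for 2 h. IMAP binding reagent (1:600) plus terbium donor (1:400) added 15 h before the TR-FRET read. Percent inhibition measured at 10 µM.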

hERG (KCNH2) = hERG (KCNH2) (Homo sapiens, UniProt Q12809); assay: Inhibition of human ERG expressed in CHOK1 cells assessed as reduction in tail current at 100 uM and -80 holding potential after 100 to 200 secs by whole cell automated patch-clamp electrophysiology assay relative to control; type: ADME, cell-based; settings: CHO-K1 cells expressing human ERG
Chain of hERG (KCNH2) (Q12809 whole entry, the tested form may be a part): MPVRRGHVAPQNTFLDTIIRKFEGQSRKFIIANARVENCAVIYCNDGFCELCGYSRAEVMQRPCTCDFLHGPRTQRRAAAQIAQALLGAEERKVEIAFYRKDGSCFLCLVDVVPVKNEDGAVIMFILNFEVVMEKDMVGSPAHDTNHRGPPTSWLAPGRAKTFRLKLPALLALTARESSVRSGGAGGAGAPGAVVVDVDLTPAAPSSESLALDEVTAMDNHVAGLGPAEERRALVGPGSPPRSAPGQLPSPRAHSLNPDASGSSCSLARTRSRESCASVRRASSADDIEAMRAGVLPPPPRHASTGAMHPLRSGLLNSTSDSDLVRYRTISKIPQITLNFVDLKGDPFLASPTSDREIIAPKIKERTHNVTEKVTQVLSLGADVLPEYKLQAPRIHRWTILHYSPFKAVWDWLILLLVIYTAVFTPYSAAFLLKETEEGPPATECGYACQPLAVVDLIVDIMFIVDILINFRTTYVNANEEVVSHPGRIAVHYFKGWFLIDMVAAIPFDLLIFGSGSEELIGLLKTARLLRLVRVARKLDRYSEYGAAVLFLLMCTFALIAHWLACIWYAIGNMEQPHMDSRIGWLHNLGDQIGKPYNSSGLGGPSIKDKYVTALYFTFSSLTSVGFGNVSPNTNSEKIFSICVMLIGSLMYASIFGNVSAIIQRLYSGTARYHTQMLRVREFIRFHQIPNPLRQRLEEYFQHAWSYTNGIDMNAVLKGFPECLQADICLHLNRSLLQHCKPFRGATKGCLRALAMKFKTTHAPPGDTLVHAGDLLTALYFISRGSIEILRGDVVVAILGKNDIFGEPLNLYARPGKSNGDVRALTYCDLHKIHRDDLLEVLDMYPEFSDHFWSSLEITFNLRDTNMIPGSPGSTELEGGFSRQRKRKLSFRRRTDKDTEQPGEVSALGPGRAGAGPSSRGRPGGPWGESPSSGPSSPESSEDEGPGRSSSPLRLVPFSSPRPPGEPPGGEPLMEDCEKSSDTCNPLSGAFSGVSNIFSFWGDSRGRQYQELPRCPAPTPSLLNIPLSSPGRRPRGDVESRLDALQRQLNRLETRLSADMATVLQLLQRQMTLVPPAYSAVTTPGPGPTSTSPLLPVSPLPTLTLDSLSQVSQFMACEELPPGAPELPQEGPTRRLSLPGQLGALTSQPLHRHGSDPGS
Method in brief: (§2)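 CHO-K1 Tet-On hERG cells, with expression induced by doxycycline 5 μg/ml, recorded 20–32 h after induction. Whole-cell automated patch clamp used intracellular solution of 50 KCl, 60 KF, 10 NaCl, 2 MgCl2, 20 EGTA, 10 HEPES pH 7.2 (mM) and extracellular solution of 140 NaCl, 4 KCl, 2 CaCl2, 1 MgCl2, 5 glucose, 10 HEPES pH 7.4. Compound perfused for 100–200 s until tail-current block reached equilibrium. Percent inhibition taken at 100 μM.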

[3] = biological target: T1, Inhibitor of nuclear factor kappa-B kinase subunit beta; assay: Inhibition of IKKbeta (unknown origin) using IkappaBalpha-derived 5FAMGRHDSGLDSMK-NH2 as substrate preincubated for 10 mins followed by substrate addition measured after 2 hrs by IMAP based TR-FRET assay; method in brief: as §1
[4] = system: hERG (KCNH2) versus IKKbeta; assay: Safety index, ratio of compound IC50 for human ERG expressed in CHOK1 cells to IC50 for IKKbeta (unknown origin); type: toxicity, cell-based; settings: CHO-K1 cells expressing human ERG, read-out: Ratio IC50
Method in brief: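 Safety index calculated as hERG IC50 divided by IKK-β IC50.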

[5] = biological target: Voltage-gated inwardly rectifying potassium channel KCNH2 (Homo sapiens, UniProt Q12809); assay: Inhibition of human ERG expressed in CHOK1 cells assessed as reduction in tail current at -80 holding potential after 100 to 200 secs by whole cell automated patch-clamp electrophysiology assay; type: ADME, cell-based; method in brief: as §2
Chain of Voltage-gated inwardly rectifying potassium channel KCNH2 (Q12809 whole entry): as the sequence (Q12809 whole entry, the tested form may be a part) above

[6] = biological target: T1, Inhibitor of nuclear factor kappa-B kinase subunit beta; assay: Irreversible inhibition of IKKbeta (unknown origin) using IkappaBalpha-derived 5FAMGRHDSGLDSMK-NH2 as substrate measured immediately
Method in brief: (§3)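 Same IKK2 IMAP TR-FRET system (0.5 µg/mL enzyme, 1 μM peptide, 3 μM ATP, room temperature). Ten concentrations, 0.001–30 μM, with reactions run for 0, 20, 40 or 60 min instead of 2 h. Dose–response curves fitted at each time point. Kobs obtained from ln(% activity remaining) against time, then regressed nonlinearly against concentration.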

[7] = biological target: T2, Inhibitor of nuclear factor kappa-B kinase subunit beta (Homo sapiens); assay: Irreversible inhibition of IKKbeta (unknown origin) at 0.001 to 30 uM using IkappaBalpha-derived 5FAMGRHDSGLDSMK-NH2 as substrate measured up to 60 mins; method in brief: as §3
[8] = biological target: T1, Inhibitor of nuclear factor kappa-B kinase subunit beta; assay: Irreversible inhibition of IKKbeta (unknown origin) using IkappaBalpha-derived 5FAMGRHDSGLDSMK-NH2 as substrate measured after 20 mins; method in brief: as §3
[9] = Cytotoxicity against LPS-treated mouse RAW264.7 cells assessed as decrease in cell viability after 24 hrs by MTT assay; type: cell-based; settings: LPS-treated RAW264.7 cells
Method in brief: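 RAW 264.7 cells seeded at 1×10^5 cells/mL, grown overnight, then exposed to samples for 24 h, with or without 1 μg/ml LPS. MTT added from a 5 mg/mL PBS stock for 4 h at 37 °C. Formazan dissolved in DMSO and absorbance read at 540 nm. IC80 is the concentration lowering viability to 80% in the presence of LPS.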

[10] = biological target: T1, Inhibitor of nuclear factor kappa-B kinase subunit beta; assay: Irreversible inhibition of IKKbeta (unknown origin) using IkappaBalpha-derived 5FAMGRHDSGLDSMK-NH2 as substrate measured after 40 mins; method in brief: as §3
[11] = biological target: T1, Inhibitor of nuclear factor kappa-B kinase subunit beta; assay: Irreversible inhibition of IKKbeta (unknown origin) using IkappaBalpha-derived 5FAMGRHDSGLDSMK-NH2 as substrate measured after 60 mins; method in brief: as §3
RAW264.7 [12] = assay: Antiinflammatory activity against mouse RAW264.7 cells assessed as inhibition of LPS-induced TNFalpha production incubated for 1 hr followed by LPS addition measured after 24 hrs by ELISA; type: functional, cell-based
Method in brief: (§4)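 RAW 264.7 macrophages (DMEM, 10% FBS, penicillin/streptomycin, 37 °C, 5% CO2) plated at 2×10^5 cells/mL and left overnight. Compounds at 1.5, 3 and 6 μM, or NS-398 as positive control, given for 1 h, then LPS (10 ng/mL) for 24 h. PGE2 and TNF-α in diluted culture medium quantified by ELISA. IC50 is the concentration halving the produced mediator.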

RAW264.7 [13] = assay: Antiinflammatory activity against mouse RAW264.7 cells assessed as inhibition of LPS-induced PGE2 production incubated for 1 hr followed by LPS addition measured after 24 hrs by ELISA; type: functional, cell-based; method in brief: as §4

O=C1N/C(=N\c2ccc(O)cc2)S/C1=C\c1cc2ccccc2[nH]1
IC50 [1]: 97400 nM

CS(=O)(=O)N1CCN(CCCCOc2ccc(N3C(=O)S/C(=C\c4ccc(Oc5ccc(Br)cc5)cc4)C3=O)cc2)CC1
inhibition [2]: 3.3%

O=C(C1CC1)N1CCN(CCCCOc2ccc(N3C(=O)S/C(=C\c4ccc(Oc5ccc(Br)cc5)cc4)C3=O)cc2)CC1
inhibition at 100 µM (hERG (KCNH2)): 17.1%
inhibition [2]: 52.4%
IC50 [3]: 8600 nM

COCCCN1CCN(CCCCOc2ccc(N3C(=O)S/C(=C\c4ccc(Oc5ccc([N+](=O)[O-])cc5)cc4)C3=O)cc2)CC1
inhibition [2]: 9.4%

O=C1S/C(=C\c2ccc(Oc3ccc(F)cc3)cc2)C(=O)N1c1ccc(OCCCCN2CCN(CC3CC3)CC2)cc1
selectivity ratio [4]: 2
inhibition at 100 µM (hERG (KCNH2)): 99.5%
IC50 [5]: 3400 nM
inhibition [2]: 85.7%
IC50 [3]: 1700 nM

COCCN1CCN(CCCCOc2ccc(N3C(=O)S/C(=C\c4ccc(Oc5ccc(Br)cc5)cc4)C3=O)cc2)CC1
inhibition [2]: 0%

COCCCN1CCN(CCCCOc2ccc(N3C(=O)S/C(=C\c4ccc(Oc5ccc(F)cc5)cc4)C3=O)cc2)CC1
inhibition [2]: 0.7%

CS(=O)(=O)N1CCN(CCCCOc2ccc(N3C(=O)S/C(=C\c4ccc(Oc5ccc([N+](=O)[O-])cc5)cc4)C3=O)cc2)CC1
inhibition [2]: 0%

COCCCN1CCN(CCCCOc2ccc(N3C(=O)S/C(=C\c4ccc(Oc5ccc(Cl)cc5)cc4)C3=O)cc2)CC1
inhibition [2]: 1.6%

COCCN1CCN(CCCCOc2ccc(N3C(=O)S/C(=C\c4ccc(Oc5ccc(Cl)cc5)cc4)C3=O)cc2)CC1
inhibition [2]: 1.7%

O=C1S/C(=C\c2ccc(N3CCOCC3)c(Cl)c2)C(=O)N1c1ccc(OCCCN2CCN(CC3CC3)CC2)cc1
IC50 [6]: 372 nM
inhibition [7]: Active
IC50 [8]: 288 nM
IC80 at 24 h [9]: 2670 nM
IC50 [10]: 251 nM
inhibition [2]: 90.7%
IC50 [11]: 252 nM
IC50 [3]: 700 nM
IC50 (RAW264.7 [12]): > 6000 nM

COCCCN1CCN(CCCCOc2ccc(N3C(=O)S/C(=C\c4ccc(Oc5ccc(Br)cc5)cc4)C3=O)cc2)CC1
inhibition [2]: 0%

O=C1S/C(=C\c2ccc(Oc3ccc(F)cc3)cc2)C(=O)N1c1ccc(OCCCN2CCN(CC3CC3)CC2)cc1
inhibition [2]: 88.8%
IC50 [3]: 1400 nM

O=C1S/C(=C\c2ccc(Oc3ccc(F)cc3)cc2)C(=O)N1c1ccc(OCCCCCN2CCN(CC3CC3)CC2)cc1
IC50 [6]: 1100 nM
inhibition [7]: Active
IC50 [8]: 340 nM
IC80 at 24 h [9]: > 6000 nM
IC50 [10]: 299 nM
inhibition [2]: 92.8%
IC50 [11]: 240 nM
IC50 [3]: 400 nM
IC50 (RAW264.7 [12]): 1670 nM
Activity (RAW264.7 [13]): Dose-dependent effect
IC50 (RAW264.7 [13]): > 6000 nM

COCCN1CCN(CCCCOc2ccc(N3C(=O)S/C(=C\c4ccc(Oc5ccc([N+](=O)[O-])cc5)cc4)C3=O)cc2)CC1
inhibition [2]: 9.3%

O=C(C1CC1)N1CCN(CCCCOc2ccc(N3C(=O)S/C(=C\c4ccc(Oc5ccc(F)cc5)cc4)C3=O)cc2)CC1
inhibition [2]: 21.2%

O=C1S/C(=C\c2ccc(N3CCOCC3)c(Cl)c2)C(=O)N1c1ccc(OCCCCCN2CCN(CC3CC3)CC2)cc1
IC80 at 24 h [9]: < 1500 nM
inhibition [2]: 92.1%
IC50 [3]: 900 nM
Activity (RAW264.7 [13]): Dose-dependent effect
IC50 (RAW264.7 [13]): > 6000 nM

O=C1S/C(=C\c2ccc(Oc3ccc(Cl)cc3)cc2)C(=O)N1c1ccc(OCCCCN2CCN(CC3CC3)CC2)cc1
inhibition [2]: 37.5%

COCCN1CCN(CCCCOc2ccc(N3C(=O)S/C(=C\c4ccc(Oc5ccc(F)cc5)cc4)C3=O)cc2)CC1
inhibition [2]: 1.6%

O=C(C1CC1)N1CCN(CCCCOc2ccc(N3C(=O)S/C(=C\c4ccc(Oc5ccc(Cl)cc5)cc4)C3=O)cc2)CC1
inhibition [2]: 17%

CS(=O)(=O)N1CCN(CCCCOc2ccc(N3C(=O)S/C(=C\c4ccc(Oc5ccc(Cl)cc5)cc4)C3=O)cc2)CC1
inhibition [2]: 0.8%

O=C1S/C(=C\c2ccc(Oc3ccc([N+](=O)[O-])cc3)cc2)C(=O)N1c1ccc(OCCCCN2CCN(CC3CC3)CC2)cc1
selectivity ratio [4]: 36.9
IC80 at 24 h [9]: > 6000 nM
inhibition at 100 µM (hERG (KCNH2)): 61.2%
IC50 [5]: 55300 nM
inhibition [2]: 85.6%
IC50 [3]: 1500 nM
IC50 (RAW264.7 [12]): 3410 nM
Activity (RAW264.7 [13]): Dose-dependent effect
IC50 (RAW264.7 [13]): > 6000 nM

O=C1S/C(=C\c2ccc(Oc3ccc(Br)cc3)cc2)C(=O)N1c1ccc(OCCCCN2CCN(CC3CC3)CC2)cc1
selectivity ratio [4]: 3.5
inhibition at 100 µM (hERG (KCNH2)): 66.5%
IC50 [5]: 27500 nM
inhibition [2]: 60.8%
IC50 [3]: 7900 nM

O=C(C1CC1)N1CCN(CCCCOc2ccc(N3C(=O)S/C(=C\c4ccc(Oc5ccc([N+](=O)[O-])cc5)cc4)C3=O)cc2)CC1
inhibition [2]: 21.7%

CS(=O)(=O)N1CCN(CCCCOc2ccc(N3C(=O)S/C(=C\c4ccc(Oc5ccc(F)cc5)cc4)C3=O)cc2)CC1
inhibition [2]: 2.7%

Nc1nc(N)nc(-c2ccc(Oc3ccccc3N)cc2)n1
IC50 [1]: 7800 nM

Source: ChEMBL document CHEMBL4270615, “Design, synthesis and biological evaluation of novel thiazolidinedione derivatives as irreversible allosteric IKK-β modulators” (Eur J Med Chem, 2018)
